Results: ChEMBL document CHEMBL1955770, “Inhibition of S/G2 phase CDK4 reduces mitotic fidelity” (J Biol Chem, 2006)

How the values were obtained:
[1] = biological target: Angiopoietin-1 receptor (Homo sapiens) (UniProt Q02763); assay: Inhibition of TIE2 at 1 uM
[2] = biological target: Receptor tyrosine-protein kinase erbB-2 (Homo sapiens) (UniProt P04626); assay: Inhibition of ERBB2 at 1 uM
[3] = biological target: Fibroblast growth factor receptor 1 (Homo sapiens) (UniProt P11362); assay: Inhibition of FGFR1 at 1 uM
[4] = biological target: 3-phosphoinositide-dependent protein kinase 1 (Homo sapiens) (UniProt O15530); assay: Inhibition of PDPK1 at 1 uM
[5] = biological target: Aurora kinase C (Homo sapiens) (UniProt Q9UQB9); assay: Inhibition of AURKC at 1 uM
Procedure, shortened: (§1)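 Competition binding screen across a kinase panel with compound at 1 μM. Read-out is % competition. Kinases not hit at this concentration were scored '<50'. No Kd was determined for hits.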

[6] = biological target: Ephrin type-A receptor 5 (Homo sapiens) (UniProt P54756); assay: Inhibition of EPHA5 at 1 uM
[7] = biological target: Serine/threonine-protein kinase Nek6 (Homo sapiens) (UniProt Q9HC98); assay: Inhibition of NEK6 at 1 uM
[8] = biological target: High affinity nerve growth factor receptor (Homo sapiens) (UniProt P04629); assay: Inhibition of TRKA at 1 uM
[9] = biological target: Serine/threonine-protein kinase PLK4 (Homo sapiens) (UniProt O00444); assay: Inhibition of PLK4 at 1 uM
[10] = biological target: Tyrosine-protein kinase Yes (Homo sapiens) (UniProt P07947); assay: Inhibition of YES at 1 uM
[11] = biological target: Tyrosine-protein kinase Fer (Homo sapiens) (UniProt P16591); assay: Inhibition of FER at 1 uM
[12] = biological target: Serine/threonine-protein kinase PAK 3 (Homo sapiens) (UniProt O75914); assay: Inhibition of PAK3 at 1 uM
[13] = biological target: Tyrosine-protein kinase BTK (Homo sapiens) (UniProt Q06187); assay: Inhibition of BTK at 1 uM; procedure, shortened: as §1
[14] = biological target: Calcium/calmodulin-dependent protein kinase type II subunit gamma (Homo sapiens) (UniProt Q13555); assay: Inhibition of CAMK2G at 1 uM
Procedure, shortened: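 Competition binding screen against a kinase panel, compound tested at a single concentration of 1 μM. Read-out is % competition, where higher scores mark stronger hits. Kinases not hit in the primary screen are reported as '<50'. No Kd values were determined.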

[15] = biological target: Epidermal growth factor receptor (Homo sapiens) (UniProt P00533); assay: Inhibition of EGFR at 1 uM
[16] = biological target: AP2-associated protein kinase 1 (Homo sapiens) (UniProt Q2M2I8); assay: Inhibition of AAK1 at 1 uM
[17] = biological target: Tyrosine-protein kinase CSK (Homo sapiens) (UniProt P41240); assay: Inhibition of CSK at 1 uM
[18] = biological target: Serine/threonine-protein kinase 17B (Homo sapiens) (UniProt O94768); assay: Inhibition of STK17B at 1 uM
[19] = biological target: RAC-alpha serine/threonine-protein kinase (Homo sapiens) (UniProt P31749); assay: Inhibition of AKT1 at 1 uM; procedure, shortened: as §1
[20] = biological target: Vascular endothelial growth factor receptor 2 (Homo sapiens) (UniProt P35968); assay: Inhibition of VEGFR2 at 1 uM
[21] = biological target: Serine/threonine-protein kinase Nek9 (Homo sapiens) (UniProt Q8TD19); assay: Inhibition of NEK9 at 1 uM
[22] = biological target: 5'-AMP-activated protein kinase catalytic subunit alpha-1 (Homo sapiens) (UniProt Q13131); assay: Inhibition of AMPK-alpha1 at 1 uM; procedure, shortened: as §1
[23] = biological target: Serine/threonine-protein kinase 4 (Homo sapiens) (UniProt Q13043); assay: Inhibition of STK4 at 1 uM
[24] = biological target: Calcium/calmodulin-dependent protein kinase type II subunit alpha (Homo sapiens) (UniProt Q9UQM7); assay: Inhibition of CAMK2A at 1 uM; procedure, shortened: as §1
[25] = biological target: Fibroblast growth factor receptor 3 (Homo sapiens) (UniProt P22607); assay: Inhibition of FGFR3 at 1 uM
[26] = biological target: Dual specificity protein kinase CLK2 (Homo sapiens) (UniProt P49760); assay: Inhibition of CLK2 at 1 uM
[27] = biological target: Dual specificity protein kinase CLK3 (Homo sapiens) (UniProt P49761); assay: Inhibition of CLK3 at 1 uM
[28] = biological target: Mitogen-activated protein kinase 14 (Homo sapiens) (UniProt Q16539); assay: Inhibition of p38-alpha at 1 uM
[29] = biological target: Receptor-interacting serine/threonine-protein kinase 2 (Homo sapiens) (UniProt O43353); assay: Inhibition of RIPK2 at 1 uM
[30] = biological target: Insulin-like growth factor 1 receptor (Homo sapiens, UniProt P08069); assay: Inhibition of IGF1R at 1 uM
[31] = biological target: Tyrosine-protein kinase ABL1 (Homo sapiens) (UniProt P00519); assay: Inhibition of ABL1 at 1 uM
[32] = biological target: Mitogen-activated protein kinase kinase kinase 4 (Homo sapiens) (UniProt Q9Y6R4); assay: Inhibition of MAP3K4 at 1 uM
[33] = biological target: Serine/threonine-protein kinase 3 (Homo sapiens) (UniProt Q13188); assay: Inhibition of STK3 at 1 uM
[34] = biological target: Platelet-derived growth factor receptor alpha (Homo sapiens) (UniProt P16234); assay: Inhibition of PDGFRA at 1 uM
[35] = biological target: Receptor tyrosine-protein kinase erbB-4 (Homo sapiens) (UniProt Q15303); assay: Inhibition of ERBB4 at 1 uM
[36] = biological target: Calcium/calmodulin-dependent protein kinase type II subunit delta (Homo sapiens) (UniProt Q13557); assay: Inhibition of CAMK2D at 1 uM; procedure, shortened: as §1
[37] = biological target: Leukocyte tyrosine kinase receptor (Homo sapiens) (UniProt P29376); assay: Inhibition of LTK at 1 uM
[38] = biological target: Mitogen-activated protein kinase 9 (Homo sapiens) (UniProt P45984); assay: Inhibition of JNK2 at 1 uM
[39] = biological target: Serine/threonine-protein kinase pim-2 (Homo sapiens) (UniProt Q9P1W9); assay: Inhibition of PIM2 at 1 uM
[40] = biological target: Protein-tyrosine kinase 6 (Homo sapiens) (UniProt Q13882); assay: Inhibition of PTK6 at 1 uM
[41] = biological target: Ephrin type-A receptor 2 (Homo sapiens) (UniProt P29317); assay: Inhibition of EPHA2 at 1 uM
[42] = biological target: Serine/threonine-protein kinase MARK2 (Homo sapiens) (UniProt Q7KZI7); assay: Inhibition of MARK2 at 1 uM
[43] = biological target: Mitogen-activated protein kinase kinase kinase kinase 5 (Homo sapiens) (UniProt Q9Y4K4); assay: Inhibition of MAP4K5 at 1 uM
[44] = biological target: Dual specificity protein kinase TTK (Homo sapiens) (UniProt P33981); assay: Inhibition of TTK at 1 uM
[45] = biological target: MAP kinase-interacting serine/threonine-protein kinase 2 (Homo sapiens) (UniProt Q9HBH9); assay: Inhibition of MKNK2 at 1 uM
[46] = biological target: Receptor-type tyrosine-protein kinase FLT3 (Homo sapiens) (UniProt P36888); assay: Inhibition of FLT3 at 1 uM
Receptor-type tyrosine-protein kinase FLT3 (Homo sapiens), sequence (P36888 whole entry): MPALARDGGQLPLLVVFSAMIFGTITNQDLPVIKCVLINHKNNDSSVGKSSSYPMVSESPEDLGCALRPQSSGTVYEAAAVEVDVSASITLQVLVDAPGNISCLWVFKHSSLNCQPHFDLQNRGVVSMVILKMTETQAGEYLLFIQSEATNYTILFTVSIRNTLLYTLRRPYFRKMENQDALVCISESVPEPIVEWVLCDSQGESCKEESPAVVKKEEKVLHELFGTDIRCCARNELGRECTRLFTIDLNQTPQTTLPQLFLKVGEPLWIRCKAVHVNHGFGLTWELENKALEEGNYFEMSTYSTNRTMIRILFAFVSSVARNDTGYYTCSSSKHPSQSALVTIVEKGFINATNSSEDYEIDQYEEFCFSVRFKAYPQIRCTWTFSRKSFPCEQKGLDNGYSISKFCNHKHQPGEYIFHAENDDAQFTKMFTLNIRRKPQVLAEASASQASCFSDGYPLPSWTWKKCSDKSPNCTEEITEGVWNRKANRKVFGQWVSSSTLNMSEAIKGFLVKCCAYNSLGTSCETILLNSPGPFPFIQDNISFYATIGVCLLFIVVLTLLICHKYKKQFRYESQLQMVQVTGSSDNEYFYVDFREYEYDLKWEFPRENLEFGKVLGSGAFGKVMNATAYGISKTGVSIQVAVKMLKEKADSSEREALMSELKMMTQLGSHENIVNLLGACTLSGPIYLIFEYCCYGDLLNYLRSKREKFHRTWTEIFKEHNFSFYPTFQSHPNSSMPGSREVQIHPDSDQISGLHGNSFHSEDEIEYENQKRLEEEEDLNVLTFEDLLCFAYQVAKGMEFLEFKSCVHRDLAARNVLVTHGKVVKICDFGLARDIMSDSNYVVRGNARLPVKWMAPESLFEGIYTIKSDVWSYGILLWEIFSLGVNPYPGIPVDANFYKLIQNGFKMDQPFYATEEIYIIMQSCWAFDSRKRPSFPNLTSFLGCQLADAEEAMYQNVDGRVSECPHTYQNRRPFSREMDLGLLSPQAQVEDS

Calcium/calmodulin-dependent protein kinase type II subunit gamma (Homo sapiens), sequence (Q13555 whole entry): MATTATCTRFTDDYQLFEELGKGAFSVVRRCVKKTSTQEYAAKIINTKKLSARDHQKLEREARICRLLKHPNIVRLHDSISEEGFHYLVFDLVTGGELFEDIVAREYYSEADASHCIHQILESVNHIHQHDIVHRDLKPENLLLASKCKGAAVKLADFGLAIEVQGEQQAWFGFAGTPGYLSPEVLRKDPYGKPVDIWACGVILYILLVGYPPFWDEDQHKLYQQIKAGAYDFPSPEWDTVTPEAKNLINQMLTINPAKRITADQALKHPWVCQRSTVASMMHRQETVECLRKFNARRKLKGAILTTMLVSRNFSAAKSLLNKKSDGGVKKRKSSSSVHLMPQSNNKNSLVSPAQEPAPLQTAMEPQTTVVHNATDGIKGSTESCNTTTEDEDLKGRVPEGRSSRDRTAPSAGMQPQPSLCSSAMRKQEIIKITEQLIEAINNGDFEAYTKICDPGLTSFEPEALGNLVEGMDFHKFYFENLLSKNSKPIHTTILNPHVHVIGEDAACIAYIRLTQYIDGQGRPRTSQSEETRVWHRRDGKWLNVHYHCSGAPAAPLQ
Dual specificity protein kinase CLK2 (Homo sapiens), sequence (P49760 whole entry, looked up): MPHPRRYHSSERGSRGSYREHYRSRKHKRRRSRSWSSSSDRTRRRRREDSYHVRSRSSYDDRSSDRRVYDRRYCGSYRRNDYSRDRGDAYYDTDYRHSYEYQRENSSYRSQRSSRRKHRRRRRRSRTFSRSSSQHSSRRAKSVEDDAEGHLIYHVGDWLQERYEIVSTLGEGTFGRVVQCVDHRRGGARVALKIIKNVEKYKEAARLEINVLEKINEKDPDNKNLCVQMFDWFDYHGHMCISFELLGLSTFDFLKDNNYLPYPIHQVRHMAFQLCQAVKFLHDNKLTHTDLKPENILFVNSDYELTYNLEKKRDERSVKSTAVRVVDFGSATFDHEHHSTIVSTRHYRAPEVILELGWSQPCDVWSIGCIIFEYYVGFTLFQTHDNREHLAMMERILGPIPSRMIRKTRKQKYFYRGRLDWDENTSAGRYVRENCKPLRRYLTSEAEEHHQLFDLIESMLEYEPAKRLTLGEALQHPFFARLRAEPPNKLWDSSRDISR
Serine/threonine-protein kinase 17B (Homo sapiens), sequence (O94768 whole entry): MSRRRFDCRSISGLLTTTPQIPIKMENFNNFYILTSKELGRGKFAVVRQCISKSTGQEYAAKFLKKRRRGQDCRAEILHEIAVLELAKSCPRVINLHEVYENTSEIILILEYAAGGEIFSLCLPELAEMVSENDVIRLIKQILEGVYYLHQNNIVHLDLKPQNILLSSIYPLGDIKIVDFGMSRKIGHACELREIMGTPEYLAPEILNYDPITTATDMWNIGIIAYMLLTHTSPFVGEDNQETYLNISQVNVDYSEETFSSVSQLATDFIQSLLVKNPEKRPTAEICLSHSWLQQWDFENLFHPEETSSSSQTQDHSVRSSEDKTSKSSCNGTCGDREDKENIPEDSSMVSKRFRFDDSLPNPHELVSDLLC
Receptor tyrosine-protein kinase erbB-2 (Homo sapiens), sequence (P04626 whole entry): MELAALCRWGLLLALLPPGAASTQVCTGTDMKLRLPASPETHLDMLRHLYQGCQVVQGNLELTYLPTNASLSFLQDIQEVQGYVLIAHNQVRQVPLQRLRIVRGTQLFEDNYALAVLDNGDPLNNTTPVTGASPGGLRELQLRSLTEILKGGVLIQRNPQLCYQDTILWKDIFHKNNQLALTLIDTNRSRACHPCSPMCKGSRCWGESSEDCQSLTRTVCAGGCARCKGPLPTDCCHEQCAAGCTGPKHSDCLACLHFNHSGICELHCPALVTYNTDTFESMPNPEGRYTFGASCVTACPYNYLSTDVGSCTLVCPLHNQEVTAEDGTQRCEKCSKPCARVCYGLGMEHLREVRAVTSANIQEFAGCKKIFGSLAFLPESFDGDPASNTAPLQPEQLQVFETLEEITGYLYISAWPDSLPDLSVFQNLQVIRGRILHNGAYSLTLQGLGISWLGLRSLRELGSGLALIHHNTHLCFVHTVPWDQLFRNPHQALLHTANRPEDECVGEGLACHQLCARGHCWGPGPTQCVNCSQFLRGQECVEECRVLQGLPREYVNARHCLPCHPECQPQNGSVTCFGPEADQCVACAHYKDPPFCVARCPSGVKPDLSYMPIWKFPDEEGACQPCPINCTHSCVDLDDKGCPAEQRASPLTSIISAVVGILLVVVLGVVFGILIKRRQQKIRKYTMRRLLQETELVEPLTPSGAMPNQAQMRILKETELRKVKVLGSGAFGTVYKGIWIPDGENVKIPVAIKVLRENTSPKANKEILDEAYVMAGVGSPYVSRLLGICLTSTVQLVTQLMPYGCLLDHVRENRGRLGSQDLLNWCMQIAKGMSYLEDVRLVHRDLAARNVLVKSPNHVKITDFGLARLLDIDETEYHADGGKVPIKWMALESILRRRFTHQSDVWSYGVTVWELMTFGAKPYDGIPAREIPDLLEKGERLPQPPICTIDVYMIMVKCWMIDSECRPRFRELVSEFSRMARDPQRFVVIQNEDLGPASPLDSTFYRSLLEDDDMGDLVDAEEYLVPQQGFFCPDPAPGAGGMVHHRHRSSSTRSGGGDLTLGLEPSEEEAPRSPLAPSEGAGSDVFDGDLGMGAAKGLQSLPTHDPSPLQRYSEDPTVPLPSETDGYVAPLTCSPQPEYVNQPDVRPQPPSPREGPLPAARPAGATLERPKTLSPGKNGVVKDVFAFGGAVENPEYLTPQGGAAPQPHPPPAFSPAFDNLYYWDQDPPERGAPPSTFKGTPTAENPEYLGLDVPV
Serine/threonine-protein kinase 3 (Homo sapiens), sequence (Q13188 whole entry): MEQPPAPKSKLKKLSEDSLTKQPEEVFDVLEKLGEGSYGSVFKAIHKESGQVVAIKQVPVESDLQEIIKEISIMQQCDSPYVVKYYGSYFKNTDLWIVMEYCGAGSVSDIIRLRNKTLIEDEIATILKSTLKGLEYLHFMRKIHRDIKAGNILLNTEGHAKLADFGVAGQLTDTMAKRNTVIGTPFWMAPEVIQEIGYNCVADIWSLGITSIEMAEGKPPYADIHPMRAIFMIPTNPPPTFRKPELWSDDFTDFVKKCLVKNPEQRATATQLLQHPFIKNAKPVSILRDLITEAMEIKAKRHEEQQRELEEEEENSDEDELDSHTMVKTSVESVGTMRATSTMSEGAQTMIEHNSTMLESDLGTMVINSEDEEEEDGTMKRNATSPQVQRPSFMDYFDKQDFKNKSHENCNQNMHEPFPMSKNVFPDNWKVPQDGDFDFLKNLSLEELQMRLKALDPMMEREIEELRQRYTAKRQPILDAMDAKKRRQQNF
Serine/threonine-protein kinase pim-2 (Homo sapiens), sequence (Q9P1W9 whole entry, looked up): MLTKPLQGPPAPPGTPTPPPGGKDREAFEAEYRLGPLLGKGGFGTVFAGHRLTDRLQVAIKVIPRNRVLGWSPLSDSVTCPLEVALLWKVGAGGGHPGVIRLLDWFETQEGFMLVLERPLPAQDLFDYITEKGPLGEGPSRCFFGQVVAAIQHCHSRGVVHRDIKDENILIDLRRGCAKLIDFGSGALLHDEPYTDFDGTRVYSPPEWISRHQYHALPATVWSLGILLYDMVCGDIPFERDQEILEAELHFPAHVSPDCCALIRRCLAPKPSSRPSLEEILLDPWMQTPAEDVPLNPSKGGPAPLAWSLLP
Tyrosine-protein kinase Yes (Homo sapiens), sequence (P07947 2-543 limits assumed): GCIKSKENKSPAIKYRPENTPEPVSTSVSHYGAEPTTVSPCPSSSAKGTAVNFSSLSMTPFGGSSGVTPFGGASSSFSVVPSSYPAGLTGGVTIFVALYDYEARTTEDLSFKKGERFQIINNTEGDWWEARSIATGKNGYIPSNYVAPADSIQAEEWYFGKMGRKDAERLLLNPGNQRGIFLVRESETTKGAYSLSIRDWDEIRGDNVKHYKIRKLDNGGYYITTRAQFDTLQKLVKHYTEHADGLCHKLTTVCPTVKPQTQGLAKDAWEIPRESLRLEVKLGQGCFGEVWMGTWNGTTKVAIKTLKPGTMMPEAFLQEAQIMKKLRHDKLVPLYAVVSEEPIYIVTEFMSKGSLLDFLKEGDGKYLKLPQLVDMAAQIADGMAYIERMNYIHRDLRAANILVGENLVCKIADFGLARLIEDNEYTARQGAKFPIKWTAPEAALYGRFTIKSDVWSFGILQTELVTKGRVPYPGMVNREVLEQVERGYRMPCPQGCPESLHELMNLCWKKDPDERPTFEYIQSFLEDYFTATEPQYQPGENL

inhibition [1]: < 50%
inhibition [2]: < 50%
inhibition [3]: < 50%
inhibition [4]: < 50%
inhibition [5]: < 50%
inhibition [6]: < 50%
inhibition [7]: < 50%
inhibition [8]: < 50%
inhibition [9]: < 50%
inhibition [10]: < 50%
inhibition [11]: < 50%
inhibition [12]: < 50%
inhibition [13]: < 50%
inhibition [14]: < 50%
inhibition [15]: < 50%
inhibition [16]: 84%
inhibition [17]: < 50%
inhibition [18]: < 50%
inhibition [19]: < 50%
inhibition [20]: < 50%
inhibition [22]: < 50%
inhibition [23]: < 50%
inhibition [24]: < 50%
inhibition [25]: < 50%
inhibition [26]: 100%
inhibition [27]: 89%
inhibition [28]: < 50%
inhibition [29]: < 50%
inhibition [30]: < 50%
inhibition [31]: < 50%
inhibition [32]: < 50%
inhibition [33]: < 50%
inhibition [34]: < 50%
inhibition [35]: < 50%
inhibition [36]: < 50%
inhibition [37]: < 50%
inhibition [38]: < 50%
inhibition [39]: < 50%
inhibition [40]: < 50%
inhibition [41]: < 50%
inhibition [42]: < 50%
inhibition [43]: < 50%
inhibition [44]: 78%
inhibition [45]: < 50%
inhibition [46]: < 50%
Compound: CN1CCN(c2ccc(Nc3nc(N)c(C(=O)c4ccc5c(c4)OCCO5)s3)cc2)CC1
inhibition [21]: < 50%
